# Test results published in article PMC6431292 (Journal of molecular biology, 2018).
# Numbering of substitutions follows the chain as printed.
# Legend:
# Format in all cases: binding
# [1] = target: T1, BLVRB (biliverdin reductase B) (Homo sapiens, UniProt P30043); test: NMR titration
# T1 sequence (P30043 1-206): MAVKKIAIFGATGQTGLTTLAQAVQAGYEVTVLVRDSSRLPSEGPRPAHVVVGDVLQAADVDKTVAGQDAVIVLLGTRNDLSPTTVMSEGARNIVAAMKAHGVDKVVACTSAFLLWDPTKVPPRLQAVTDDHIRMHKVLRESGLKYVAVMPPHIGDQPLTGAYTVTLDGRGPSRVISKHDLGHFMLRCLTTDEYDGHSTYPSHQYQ
# [2] = target: T1, BLVRB (biliverdin reductase B); test: isothermal titration calorimetry
# [3] = target: T2, BLVRB (biliverdin reductase B) (Homo sapiens, UniProt P30043, R78A); test: isothermal titration calorimetry
# T2 sequence (P30043 1-206 R78A): T1 sequence (P30043 1-206) with R78A
# Method in brief: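 Human BLVRB (R78A mutant) expressed in E. coli BL21/DE3 with a cleavable N-terminal His-tag, Ni-purified under denaturing conditions, refolded by dialysis, tag removed, then gel-filtered. ITC used 100 μM enzyme in the cell, titrated with reduced or oxidized coenzyme (freshly prepared) at 1 mM. Buffer was 50 mM Bis–Tris pH 6.5, 50 mM NaCl, 1 mM DTT, at 20 °C. Runs were done in duplicate.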
Kd [1],Kd [2],Kd [3],Structure (SMILES)
590 ± 80 µM,–,–,Cc1cc2nc3c(=O)[nH]c(=O)nc-3n(C[C@H](O)[C@H](O)[C@H](O)COP(=O)(O)OP(=O)(O)OC[C@H]3O[C@@H](n4cnc5c(N)ncnc54)[C@H](O)[C@@H]3O)c2cc1C [FAD]
–,300 ± 200 nM,–,NC(=O)C1=CN([C@@H]2O[C@H](COP(=O)(O)OP(=O)(O)OC[C@H]3O[C@@H](n4cnc5c(N)ncnc54)[C@H](OP(=O)(O)O)[C@@H]3O)[C@@H](O)[C@H]2O)C=CC1 [NADPH]
–,400 ± 200 nM,2800 ± 200 nM,NC(=O)c1ccc[n+]([C@@H]2O[C@H](COP(=O)(O)OP(=O)(O)OC[C@H]3O[C@@H](n4cnc5c(N)ncnc54)[C@H](OP(=O)(O)O)[C@@H]3O)[C@@H](O)[C@H]2O)c1 [NADP^+]
